In ChEMBL document CHEMBL5247578, “Effective synthesis of benzimidazoles-imidazo[1,2-a]pyrazine conjugates: A comparative study of mono-and bis-benzimidazoles for antitumor activity” (Eur J Med Chem, 2019):
Calls of active or inactive are those of the source. The rule behind the calls is not given here.

Legend:
Calf thymus DNA [1] = assay: Binding affinity to calf thymus DNA assessed as intercalation by measuring decrease in DNA intensity by circular dichroism spectroscopy; format: nucleic-acid assay; conditions: Bos taurus
Calf thymus DNA [2] = assay: Binding affinity to calf thymus DNA assessed as quenching constant at temperature of 298 K by fluorescence spectroscopic method; format: nucleic-acid assay; conditions: Bos taurus
HEK293 = assay: Cytotoxicity against human HEK293 cells assessed as reduction in cell viability at 0.0000001 M incubated for 48 hrs by MTT colorimetric assay relative to control; format: toxicity, cell-based; conditions: hek293, 48 h, 0.1 µM, dose 100 nM
RXF 393 = assay: Antiproliferative activity against human RXF 393 cells assessed as cell growth at 0.00000001 M incubated for 48 hrs by SRB assay relative to control; format: functional; conditions: dose 10 nM, read-out: Activity
RPMI-8226 = assay: Antiproliferative activity against human RPMI-8226 cells assessed as cell growth at 0.00000001 M incubated for 48 hrs by SRB assay relative to control; format: functional; conditions: dose 10 nM, read-out: Activity
LOX IMVI [3] = assay: Antiproliferative activity against human LOX IMVI cells assessed as cell growth at 0.00000001 M incubated for 48 hrs by SRB assay relative to control; format: functional; conditions: dose 10 nM, read-out: Activity
Malme-3M [4] = assay: Antiproliferative activity against human Malme-3M cells assessed as cell growth inhibition by measuring lethal concentration incubated for 48 hrs by sulforhodamine B assay; format: functional; conditions: read-out: LC50 (the source's name)
TK-10 = assay: Growth inhibition against human TK-10 cells assessed as total growth inhibitory concentration incubated for 48 hrs by sulforhodamine B assay; format: functional
A498 = assay: Growth inhibition against human A498 cells assessed as total growth inhibitory concentration incubated for 48 hrs by sulforhodamine B assay; format: functional
SNB-75 = assay: Growth inhibition against human SNB-75 cells assessed as total growth inhibitory concentration incubated for 48 hrs by sulforhodamine B assay; format: functional
SR = assay: Growth inhibition against human SR cells assessed as total growth inhibitory concentration incubated for 48 hrs by sulforhodamine B assay; format: functional
MDA-MB-231 [5] = assay: Growth inhibition against human MDA-MB-231 cells incubated for 48 hrs by sulforhodamine B assay; format: functional
Malme-3M [6] = assay: Growth inhibition against human Malme-3M cells incubated for 48 hrs by sulforhodamine B assay; format: functional
LOX IMVI [7] = assay: Growth inhibition against human LOX IMVI cells incubated for 48 hrs by sulforhodamine B assay; format: functional
NCI-H23 = assay: Growth inhibition against human NCI-H23 cells incubated for 48 hrs by sulforhodamine B assay; format: functional
NCI-H226 = assay: Growth inhibition against human NCI-H226 cells incubated for 48 hrs by sulforhodamine B assay; format: functional
HOP-62 = assay: Antiproliferative activity against human HOP-62 cells assessed as cell growth at 0.0000001 M incubated for 48 hrs by SRB assay relative to control; format: functional; conditions: dose 100 nM, read-out: Activity
In short: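 NCI-60 five-dose screen (10^-4 to 10^-8 M). Cells grown in RPMI 1640 with 5% FBS and 2 mM L-glutamine, plated at 5,000-40,000 cells/well and preincubated 24 h. Drug given from DMSO stock, then 48 h at 37 °C, 5% CO2. For adherent lines, cells fixed with cold TCA, SRB-stained and read at 515 nm. Percent growth taken against time-zero and untreated control.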

SF-539 = assay: Antiproliferative activity against human SF-539 cells assessed as cell growth at 0.0000001 M incubated for 48 hrs by SRB assay relative to control; format: functional; conditions: dose 100 nM, read-out: Activity
MDA-MB-435 [8] = assay: Antiproliferative activity against human MDA-MB-435 cells assessed as cell growth at 0.0000001 M incubated for 48 hrs by SRB assay relative to control; format: functional; conditions: dose 100 nM, read-out: Activity
UACC-257 = assay: Antiproliferative activity against human UACC-257 cells assessed as cell growth at 0.0000001 M incubated for 48 hrs by SRB assay relative to control; format: functional; conditions: dose 100 nM, read-out: Activity
DU-145 = assay: Antiproliferative activity against human DU-145 cells assessed as cell growth at 0.0000001 M incubated for 48 hrs by SRB assay relative to control; format: functional; conditions: dose 100 nM, read-out: Activity
In short: (§1)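 NCI-60 five-dose screen over 10^-4–10^-8 M (10-fold dilutions). Cells grown in RPMI 1640 with 5% FBS and 2 mM L-glutamine, seeded at 5,000–40,000 cells/well and preincubated 24 h. Drug from DMSO stock, 48 h at 37 °C, 5% CO2. Adherent cells TCA-fixed and stained with 0.4% SRB; A515 read. Percent growth = (Ti−Tz)/(C−Tz)×100, or (Ti−Tz)/Tz×100 when Ti<Tz.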

NCI-H322M = assay: Antiproliferative activity against human NCI-H322M cells assessed as cell growth at 0.000001 M incubated for 48 hrs by SRB assay relative to control; format: functional; conditions: read-out: Activity
NCI/ADR-RES = assay: Antiproliferative activity against human NCI/ADR-RES cells assessed as cell growth at 0.000001 M incubated for 48 hrs by SRB assay relative to control; format: functional; conditions: read-out: Activity
CAKI-1 = assay: Antiproliferative activity against human CAKI-1 cells assessed as cell growth at 0.000001 M incubated for 48 hrs by SRB assay relative to control; format: functional; conditions: read-out: Activity; in short: as §1
MDA-MB-231 [9] = assay: Antiproliferative activity against human MDA-MB-231 cells assessed as cell growth at 0.000001 M incubated for 48 hrs by SRB assay relative to control; format: functional; conditions: read-out: Activity
BT-549 [10] = assay: Antiproliferative activity against human BT-549 cells assessed as cell growth at 0.000001 M incubated for 48 hrs by SRB assay relative to control; format: functional; conditions: read-out: Activity; in short: as §1
A549 [11] = assay: Antiproliferative activity against human A549 cells assessed as cell growth at 0.00001 M incubated for 48 hrs by SRB assay relative to control; format: functional; conditions: read-out: Activity; in short: as §1
SK-MEL-5 = assay: Antiproliferative activity against human SK-MEL-5 cells assessed as cell growth at 0.00001 M incubated for 48 hrs by SRB assay relative to control; format: functional; conditions: read-out: Activity
SK-OV-3 = assay: Antiproliferative activity against human SK-OV-3 cells assessed as cell growth at 0.00001 M incubated for 48 hrs by SRB assay relative to control; format: functional; conditions: read-out: Activity
A549 [12] = assay: Antiproliferative activity against human A549 cells assessed as cell growth at 0.0001 M incubated for 48 hrs by SRB assay relative to control; format: functional; conditions: read-out: Activity; in short: as §1
COLO 205 = assay: Antiproliferative activity against human COLO 205 cells assessed as cell growth at 0.0001 M incubated for 48 hrs by SRB assay relative to control; format: functional; conditions: read-out: Activity; in short: as §1
KM12 = assay: Antiproliferative activity against human KM12 cells assessed as cell growth at 0.0001 M incubated for 48 hrs by SRB assay relative to control; format: functional; conditions: read-out: Activity
Malme-3M [13] = assay: Antiproliferative activity against human Malme-3M cells assessed as cell growth at 0.0001 M incubated for 48 hrs by SRB assay relative to control; format: functional; conditions: read-out: Activity
MDA-MB-435 [14] = assay: Antiproliferative activity against human MDA-MB-435 cells assessed as cell growth at 0.0001 M incubated for 48 hrs by SRB assay relative to control; format: functional; conditions: read-out: Activity
BT-549 [15] = assay: Antiproliferative activity against human BT-549 cells assessed as cell growth at 0.0001 M incubated for 48 hrs by SRB assay relative to control; format: functional; conditions: read-out: Activity; in short: as §1

| Structure (SMILES) | Activity (Calf thymus DNA [1]) | Kq (Calf thymus DNA [2]) | Activity (HEK293) | growth at 0.01 µM (RXF 393) | growth at 0.01 µM (RPMI-8226) | growth at 0.01 µM (LOX IMVI [3]) | CC50 (Malme-3M [4]) | TGI (TK-10) | TGI (A498) | TGI (SNB-75) | TGI (SR) | GI50 (MDA-MB-231 [5]) | GI50 (Malme-3M [6]) | GI50 (LOX IMVI [7]) | GI50 (NCI-H23) | GI50 (NCI-H226) | growth at 0.1 µM (HOP-62) | growth at 0.1 µM (SF-539) | growth at 0.1 µM (MDA-MB-435 [8]) | growth at 0.1 µM (UACC-257) | further results |
| --- | --- | --- | --- | --- | --- | --- | --- | --- | --- | --- | --- | --- | --- | --- | --- | --- | --- | --- | --- | --- | --- |
| COc1ccc(-c2cn3ccnc3c(-c3ccc4ncn(C5CCCCC5)c4c3)n2)cc1 | Active | 4.65 10^12/M/s | 14.79% | 102% | 104% | 95% | > 100000 nM | 68900 nM | > 100000 nM | > 100000 nM | > 100000 nM | 2830 nM | 43100 nM | 741 nM | 2110 nM | 2970 nM | 93% | 97% | 92% | 104% | growth at 0.1 µM (DU-145): 102%; growth at 1 µM (NCI-H322M): 87%; growth at 1 µM (NCI/ADR-RES): 38%; growth at 1 µM (CAKI-1): 44%; growth at 1 µM (MDA-MB-231 [9]): 81%; growth at 1 µM (BT-549 [10]): 26%; growth at 10 µM (A549 [11]): 14%; growth at 10 µM (SK-MEL-5): -40%; growth at 10 µM (SK-OV-3): -5%; growth at 100 µM (A549 [12]): 16%; growth at 100 µM (COLO 205): -5%; growth at 100 µM (KM12): 10%; growth at 100 µM (Malme-3M [13]): 49%; growth at 100 µM (MDA-MB-435 [14]): 11%; growth at 100 µM (BT-549 [15]): -6% |
| c1ccc(Cn2cnc3ccc(-c4nc(-c5ccc6c(c5)ncn6C5CCCCC5)cn5ccnc45)cc32)cc1 | Active | 1.19 10^12/M/s | 13.6% | 101% | 108% | 98% | > 100000 nM | > 100000 nM | 3570 nM | 2890 nM | > 100000 nM | 1680 nM | 2540 nM | 1640 nM | 1880 nM | 2930 nM | 86% | 92% | 98% | 105% | growth at 0.1 µM (DU-145): 98%; growth at 1 µM (NCI-H322M): 89%; growth at 1 µM (NCI/ADR-RES): 84%; growth at 1 µM (CAKI-1): 71%; growth at 1 µM (MDA-MB-231 [9]): 83%; growth at 1 µM (BT-549 [10]): 62%; growth at 10 µM (A549 [11]): -46%; growth at 10 µM (SK-MEL-5): -90%; growth at 10 µM (SK-OV-3): -24%; growth at 100 µM (A549 [12]): -40%; growth at 100 µM (COLO 205): -39%; growth at 100 µM (KM12): -7%; growth at 100 µM (Malme-3M [13]): 23%; growth at 100 µM (MDA-MB-435 [14]): 2%; growth at 100 µM (BT-549 [15]): -68% |
